Reference: ChEMBL document CHEMBL1156678, “A new class of analgesic agents toward prostacyclin receptor inhibition: synthesis, biological studies and QSAR analysis of 1-hydroxyl-2-substituted phenyl-4,4,5,5-tetramethylimidazolines” (Eur J Med Chem, 2008)

Assays:
Mus musculus [1] = test: Thrombotic toxicity in ICR mouse assessed as tail bleeding time at 1.3 mmol/kg, ip after 60 mins; format: organism-based; details: in vivo, 1 h
How it was run: (§1)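 Male ICR mice (25 ± 2 g) were kept one day on a 12/12 h light/dark cycle at 21 ± 2 °C. Each received a single i.p. dose of 1.30 mmol/kg in saline/DMSO/Tween-80 (0.2/0.01/0.02 ml), or the solvent only. The restrained mouse had 1 mm cut from the tail before dosing and at 5, 15, 30 and 60 min. Bleeding time (s) is reported as mean ± SD.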

[2] = Cardiovascular toxicity in rat aorta assessed as inhibition of noradrenaline-induced vasoconstriction at 5 mM relative to control; format: tissue-based; details: isolated rat aorta
How it was run: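 Rat aortic strips were contracted with noradrenaline, washed, stabilized for 30 min, and contracted again. At peak contraction, compound was added (final 5 × 10^-3 M) or vehicle alone. The relaxant response was recorded as percentage inhibition of the contraction.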

Mus musculus [3] = test: Analgesic activity in ICR mouse assessed as pain threshold variation at 0.13 mmol/kg, ip after 30 mins by tail flick test relative to control; format: functional
How it was run: (§2)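 Male ICR mice (25 ± 2 g), kept on a 12/12 h light/dark cycle at 21 ± 2 °C for one day before use. Each received a single i.p. injection in 0.2 ml saline + 0.01 ml DMSO + 0.02 ml Tween-80. Vehicle-only mice served as controls. Basal tail-flick threshold was measured four times (BPT). Thresholds were then read every 30 min for 150 min. PTV = (post-dose threshold − BPT)/BPT. n = 10, x ± SD.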

Mus musculus [4] = test: Analgesic activity in ICR mouse assessed as pain threshold variation at 0.13 mmol/kg, ip after 60 mins by tail flick test relative to control; format: functional; how it was run: as §2
Mus musculus [5] = test: Analgesic activity in ICR mouse assessed as pain threshold variation at 0.13 mmol/kg, ip after 90 mins by tail flick test relative to control; format: functional; how it was run: as §2
Mus musculus [6] = test: Analgesic activity in ICR mouse assessed as pain threshold variation at 0.13 mmol/kg, ip after 120 mins by tail flick test; format: functional; how it was run: as §2
Mus musculus [7] = test: Analgesic activity in ICR mouse assessed as pain threshold variation at 0.13 mmol/kg, ip after 150 mins by tail flick test; format: functional; how it was run: as §2
Mus musculus [8] = test: Thrombotic toxicity in ICR mouse assessed as tail bleeding time at 1.3 mmol/kg, ip after 5 mins; format: organism-based; details: in vivo; how it was run: as §1
Mus musculus [9] = test: Thrombotic toxicity in ICR mouse assessed as tail bleeding time at 1.3 mmol/kg, ip after 15 mins; format: organism-based; details: in vivo, 0.25 h; how it was run: as §1
Mus musculus [10] = test: Thrombotic toxicity in ICR mouse assessed as tail bleeding time at 1.3 mmol/kg, ip after 30 mins; format: organism-based; details: in vivo, 0.5 h; how it was run: as §1
Mus musculus [11] = test: Analgesic activity in ICR mouse assessed as pain threshold variation at 0.013 mmol/kg, ip after 150 mins by tail flick test relative to control; format: functional; how it was run: as §2
Mus musculus [12] = test: Analgesic activity in ICR mouse assessed as pain threshold variation at 0.0013 mmol/kg, ip after 30 mins by tail flick test relative to control; format: functional; how it was run: as §2
Mus musculus [13] = test: Analgesic activity in ICR mouse assessed as pain threshold variation at 0.0013 mmol/kg, ip after 60 mins by tail flick test relative to control; format: functional; how it was run: as §2
Mus musculus [14] = test: Analgesic activity in ICR mouse assessed as pain threshold variation at 0.0013 mmol/kg, ip after 90 mins by tail flick test relative to control; format: functional; how it was run: as §2
Mus musculus [15] = test: Analgesic activity in ICR mouse assessed as pain threshold variation at 0.0013 mmol/kg, ip after 120 mins by tail flick test relative to control; format: functional; how it was run: as §2
Mus musculus [16] = test: Analgesic activity in ICR mouse assessed as pain threshold variation at 0.0013 mmol/kg, ip after 150 mins by tail flick test relative to control; format: functional; how it was run: as §2
Mus musculus [17] = test: Analgesic activity in ICR mouse assessed as pain threshold variation at 0.013 mmol/kg, ip after 30 mins by tail flick test relative to control; format: functional; how it was run: as §2
Mus musculus [18] = test: Analgesic activity in ICR mouse assessed as pain threshold variation at 0.013 mmol/kg, ip after 60 mins by tail flick test relative to control; format: functional; how it was run: as §2
Mus musculus [19] = test: Analgesic activity in ICR mouse assessed as pain threshold variation at 0.013 mmol/kg, ip after 90 mins by tail flick test relative to control; format: functional; how it was run: as §2
Mus musculus [20] = test: Analgesic activity in ICR mouse assessed as pain threshold variation at 0.013 mmol/kg, ip after 120 mins by tail flick test relative to control; format: functional; how it was run: as §2

Structure (SMILES) | Activity (Mus musculus [1]) | inhibition at 5000 µM [2] | Activity (Mus musculus [3]) | Activity (Mus musculus [4]) | Activity (Mus musculus [5]) | Activity (Mus musculus [6]) | Activity (Mus musculus [7]) | Activity (Mus musculus [8]) | Activity (Mus musculus [9]) | Activity (Mus musculus [10]) | Activity (Mus musculus [11]) | Activity (Mus musculus [12]) | Activity (Mus musculus [13]) | Activity (Mus musculus [14]) | Activity (Mus musculus [15]) | Activity (Mus musculus [16]) | Activity (Mus musculus [17]) | Activity (Mus musculus [18]) | Activity (Mus musculus [19]) | Activity (Mus musculus [20])
Cc1ccc(C2=NC(C)(C)C(C)(C)N2O)cc1 | 119 s | 16.7% | 42.06% | 55.16% | 48.82% | 39.96% | 45.41% | 119 s | 118 s | 117 s |  |  |  |  |  |  |  |  |  | 
CC1(C)N=C(c2ccc(Br)cc2)N(O)C1(C)C | 120 s | 18.4% | 29.02% | 89.78% | 75.18% | 75.77% | 70.19% | 118 s | 119 s | 118 s | 47.7% | 11.32% | 43.9% | 34.49% | 31.87% | 26.57% | 19.33% | 68.89% | 53.75% | 52.98%
COc1ccc(C2=NC(C)(C)C(C)(C)N2O)cc1OC | 118 s | 17.9% | 50.9% | 50.12% | 54.54% | 38.43% | 35.37% | 117 s | 117 s | 118 s |  |  |  |  |  |  |  |  |  | 
CC1(C)N=C(c2ccc([N+](=O)[O-])cc2)N(O)C1(C)C | 117 s | 32.7% | 44.15% | 38.32% | 36.31% | 35.97% | 47.81% | 118 s | 117 s | 117 s |  |  |  |  |  |  |  |  |  | 
COc1ccc(C2=NC(C)(C)C(C)(C)N2O)c(OC)c1 | 117 s | 23.3% | 52.93% | 44.85% | 44.96% | 38.34% | 37.89% | 118 s | 118 s | 119 s |  |  |  |  |  |  |  |  |  | 
CC1(C)N=C(c2ccccc2[N+](=O)[O-])N(O)C1(C)C | 118 s | 30.2% | 28.95% | 45.14% | 45.93% | 50.91% | 40.04% | 119 s | 119 s | 119 s |  |  |  |  |  |  |  |  |  | 
COc1cc(C2=NC(C)(C)C(C)(C)N2O)ccc1O | 117 s | 20.6% | 47.57% | 61.52% | 60.65% | 52.21% | 40.56% | 119 s | 118 s | 119 s |  |  |  |  |  |  |  |  |  | 
CC1(C)N=C(c2ccc(Cl)cc2)N(O)C1(C)C | 119 s | 23.8% | 63.85% | 70.21% | 75.61% | 74.74% | 88.42% | 117 s | 119 s | 117 s | 62.76% | 24.97% | 30.02% | 32.13% | 31.55% | 42.74% | 39.87% | 47.25% | 50.88% | 50%
CC1(C)N=C(c2ccc3c(c2)OCO3)N(O)C1(C)C | 118 s | 21.9% | 58.82% | 68.46% | 67.15% | 59.77% | 60.22% | 120 s | 119 s | 119 s |  |  |  |  |  |  |  |  |  | 
